From ChEMBL document CHEMBL2424632, “Substituted 2-hydroxy-N-(arylalkyl)benzamides induce apoptosis in cancer cell lines” (Eur J Med Chem, 2013)
The source made the active and inactive calls. The calls are words filed in the database; no cut-off is given here.

What was measured:
G-361 [1] = assay: Downregulation of cyclin A protein expression in human G361 cells at 0.22 to 6 uM after 24 hrs by immunoblotting analysis; type: functional, cell-based
Outline: (§1)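 Asynchronous G361 cells exposed 24 h; lysates made by harvesting in Laemmli sample buffer, resolved by SDS-PAGE, electroblotted to nitrocellulose, blocked, probed overnight with specific primary antibodies, then peroxidase-conjugated secondary antibodies; actin served as loading control.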

G-361 [2] = assay: Effect on cyclin E protein expression in human G361 cells at 0.22 to 6 uM after 24 hrs by immunoblotting analysis; type: functional, cell-based; outline: as §1
G-361 [3] = assay: Induction of autophagy in human G361 cells assessed as fragmentation of LC3 at 0.2 to 6 uM after 24 hrs by immunoblotting analysis; type: functional, cell-based; outline: as §1
G-361 [4] = assay: Induction of apoptosis in human G361 cells; type: functional, cell-based
G-361 [5] = assay: Induction of apoptosis in human G361 cells assessed as caspase-3/7 activation at 2 uM after 24 hrs by fluorescence assay relative to control; type: functional
Outline: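 G361 cells seeded at 20,000 per well overnight, then exposed 24 h to compound at 2 µM final. 3x caspase-3/7 buffer (HEPES pH 7.4, NaCl, KCl, MgCl2, EGTA, NP-40, CHAPS, sucrose, DTT, PMSF) with Ac-DEVD-AMC substrate added; incubated 37 °C, fluorescence read after 4 h at 346/442 nm; activity expressed relative to untreated cells.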

K562 = assay: Cytotoxicity against human K562 cells after 72 hrs by calcein-AM assay; type: functional, cell-based; conditions: K562, 72 h
G-361 [6] = assay: Induction of apoptosis in human G361 cells assessed as increase in p53 protein level at 0.2 to 6 uM after 24 hrs by immunoblotting analysis; type: functional, cell-based; outline: as §1
G-361 [7] = assay: Effect on CDK1 protein expression in human G361 cells at 0.22 to 6 uM after 24 hrs by immunoblotting analysis; type: functional, cell-based; outline: as §1
G-361 [8] = assay: Upregulation of p27KIP1 protein expression in human G361 cells at 670 nM after 24 hrs by immunoblotting analysis; type: functional, cell-based; outline: as §1
G-361 [9] = assay: Induction of apoptosis in human G361 cells assessed as decrease in BCL-XL protein expression after 24 hrs by immunoblotting analysis; type: functional, cell-based; outline: as §1
[10] = target: RAC-alpha serine/threonine-protein kinase (Homo sapiens) (UniProt P31749); assay: Inhibition of AKT phosphorylation at Ser473 in human G361 cells at 0.22 to 6 uM after 24 hrs by immunoblotting analysis; type: cell-based; conditions: G-361; outline: as §1
Sequence of RAC-alpha serine/threonine-protein kinase (Homo sapiens) (P31749 whole entry): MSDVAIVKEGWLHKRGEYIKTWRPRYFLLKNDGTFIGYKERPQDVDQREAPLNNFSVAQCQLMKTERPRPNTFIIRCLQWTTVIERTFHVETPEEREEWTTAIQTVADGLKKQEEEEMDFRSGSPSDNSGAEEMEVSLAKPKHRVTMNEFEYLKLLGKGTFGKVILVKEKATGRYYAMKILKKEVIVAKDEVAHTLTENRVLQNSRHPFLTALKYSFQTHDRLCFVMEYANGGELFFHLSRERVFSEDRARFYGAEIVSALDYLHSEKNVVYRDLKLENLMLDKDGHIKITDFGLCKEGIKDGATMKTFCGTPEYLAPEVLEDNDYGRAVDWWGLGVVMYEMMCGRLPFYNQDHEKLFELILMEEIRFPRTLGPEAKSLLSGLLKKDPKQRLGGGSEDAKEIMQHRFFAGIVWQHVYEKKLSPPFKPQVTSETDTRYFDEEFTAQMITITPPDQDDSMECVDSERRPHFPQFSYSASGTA

G-361 [11] = assay: Downregulation of MDM2 protein expression in human G361 cells at 0.2 to 6 uM after 24 hrs by immunoblotting analysis; type: functional, cell-based; outline: as §1
HCT-116 = assay: Cytotoxicity against human HCT116 cells after 72 hrs by calcein-AM assay; type: functional, cell-based; conditions: HCT-116, 72 h
G-361 [12] = assay: Induction of apoptosis in human G361 cells assessed as caspase-9 cleavage at 0.2 to 6 uM after 24 hrs by immunoblotting analysis; type: functional, cell-based; outline: as §1
G-361 [13] = assay: Downregulation of p53 protein expression in human G361 cells at 0.2 to 6 uM after 24 hrs by immunoblotting analysis; type: functional, cell-based; outline: as §1
G-361 [14] = assay: Cell cycle arrest in human G361 cells assessed as increase in sub-G1 phase population at 1 to 4 uM after 24 hrs by propidium iodide staining-based flow cytometric analysis in presence of BrdU; type: functional
Outline: (§2)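 Asynchronously growing cells treated 24 h; cultures pulse-labelled with 10 µM BrdU for 30 min at 37 °C before harvest, washed in PBS, fixed in 70% ethanol, denatured in 2 M HCl, neutralized, stained with fluorescein anti-BrdU antibody then propidium iodide; flow cytometry with 488 nm laser; sub-G1 and BrdU-positive S-phase fractions scored.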

G-361 [15] = assay: Cell cycle arrest in human G361 cells assessed as decrease in S phase population at 0.25 to 4 uM after 24 hrs by propidium iodide staining-based flow cytometric analysis in presence of BrdU; type: functional; outline: as §2
G-361 [16] = assay: Downregulation of CDK4 protein expression in human G361 cells at 0.22 to 6 uM after 24 hrs by immunoblotting analysis; type: functional, cell-based; outline: as §1
[17] = target: Mitogen-activated protein kinase; ERK1/ERK2 (Homo sapiens) (UniProt P27361+P28482); assay: Inhibition of ERK1/2 phosphorylation at Thr202/Tyr204 in human G361 cells at 0.22 to 6 uM after 24 hrs by immunoblotting analysis; type: cell-based; conditions: G-361; outline: as §1
Sequence of Mitogen-activated protein kinase; ERK1/ERK2 (Homo sapiens) (P27361 whole entry, looked up): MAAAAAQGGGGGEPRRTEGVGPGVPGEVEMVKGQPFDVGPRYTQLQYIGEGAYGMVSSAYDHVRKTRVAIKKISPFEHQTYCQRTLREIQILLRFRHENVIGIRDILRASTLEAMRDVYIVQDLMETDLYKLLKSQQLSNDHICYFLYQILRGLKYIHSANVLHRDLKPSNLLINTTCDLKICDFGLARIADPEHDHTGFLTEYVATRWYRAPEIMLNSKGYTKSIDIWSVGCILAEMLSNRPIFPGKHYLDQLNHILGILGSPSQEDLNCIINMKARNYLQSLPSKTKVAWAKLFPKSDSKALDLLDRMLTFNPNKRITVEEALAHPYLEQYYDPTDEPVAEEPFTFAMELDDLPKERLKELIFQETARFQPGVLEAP
Sequence of Mitogen-activated protein kinase; ERK1/ERK2 (Homo sapiens) (P28482 whole entry, looked up): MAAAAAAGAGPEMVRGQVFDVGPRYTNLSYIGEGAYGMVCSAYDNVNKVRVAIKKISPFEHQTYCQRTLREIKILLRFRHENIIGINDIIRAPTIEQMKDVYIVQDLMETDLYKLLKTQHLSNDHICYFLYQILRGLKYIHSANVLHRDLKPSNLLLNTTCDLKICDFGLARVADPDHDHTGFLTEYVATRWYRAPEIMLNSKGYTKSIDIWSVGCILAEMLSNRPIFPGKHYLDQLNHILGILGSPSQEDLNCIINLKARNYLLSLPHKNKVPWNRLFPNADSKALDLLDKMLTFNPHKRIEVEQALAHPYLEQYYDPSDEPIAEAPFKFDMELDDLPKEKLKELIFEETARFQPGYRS

G-361 [18] = assay: Effect on CDK2 protein expression in human G361 cells at 0.22 to 6 uM after 24 hrs by immunoblotting analysis; type: functional, cell-based; outline: as §1
G-361 [19] = assay: Upregulation of p27KIP1 protein expression in human G361 cells at 2 to 6 uM after 24 hrs by immunoblotting analysis; type: functional, cell-based; outline: as §1
G-361 [20] = assay: Induction of apoptosis in human G361 cells assessed as PARP-1 cleavage at 0.2 to 6 uM after 24 hrs by immunoblotting analysis; type: functional, cell-based; outline: as §1
HOS = assay: Cytotoxicity against human HOS cells after 72 hrs by calcein-AM assay; type: functional, cell-based
MCF7 = assay: Cytotoxicity against human MCF7 cells after 72 hrs by calcein-AM assay; type: functional, cell-based; conditions: MCF7, 72 h
G-361 [21] = assay: Cytotoxicity against human G361 cells after 72 hrs by calcein-AM assay; type: functional, cell-based; conditions: G-361, 72 h
G-361 [22] = assay: Induction of apoptosis in human G361 cells assessed as decrease in caspase-7 zymogene at 0.2 to 6 uM after 24 hrs by immunoblotting analysis; type: functional, cell-based; outline: as §1
HeLa = assay: Cytotoxicity against human HeLa cells after 72 hrs by calcein-AM assay; type: functional, cell-based
G-361 [23] = assay: Induction of apoptosis in human G361 cells assessed as decrease in caspase-3 zymogene at 0.2 to 6 uM after 24 hrs by immunoblotting analysis; type: functional, cell-based; outline: as §1
G-361 [24] = assay: Induction of apoptosis in human G361 cells assessed as increase in p53 mRNA level; type: functional, cell-based
G-361 [25] = assay: Induction of apoptosis in human G361 cells assessed as increase in BCL-2 protein expression at 0.2 to 6 uM after 24 hrs by immunoblotting analysis; type: functional, cell-based; outline: as §1
G-361 [26] = assay: Downregulation of cyclin B protein expression in human G361 cells at 0.22 to 6 uM after 24 hrs by immunoblotting analysis; type: functional, cell-based; outline: as §1

In the case of O=C(N[C@H](Cc1ccccc1)C(=O)Nc1ccc(Cl)cc1)c1cc(Cl)ccc1O, the Activity (G-361 [1]) is reported as “Active”, the Activity (G-361 [2]) is reported as “Active” and the Activity (G-361 [3]) is reported as “Active”. The Activity (G-361 [4]) was “Dose-dependent effect”, the “fold change (FC)” value (G-361 [5]) was greater than 10 and the IC50 (K562) was 2500 nM. The Activity (G-361 [6]) was “inactive”, the Activity (G-361 [7]) was “Active” and the Activity (G-361 [8]) was “Active”. The Activity (G-361 [9]) was “Dose-dependent effect”, the inhibition [10] was “Active” and the Activity (G-361 [11]) was “Active”. The IC50 (HCT-116) was 1700 nM, the Activity (G-361 [12]) was “Active” and the Activity (G-361 [13]) was “Active”. The Activity (G-361 [14]) was “Active”, the Activity (G-361 [15]) was “Active” and the Activity (G-361 [16]) was “Active”. The inhibition [17] was “Active”, the Activity (G-361 [18]) was “Active” and the Activity (G-361 [19]) was “inactive”. The Activity (G-361 [20]) was “Active”, the IC50 (HOS) was 2500 nM and the IC50 (MCF7) was 3500 nM. The IC50 (G-361 [21]) was 1300 nM, the Activity (G-361 [22]) was “Active” and the IC50 (HeLa) was 1100 nM. For the same compound, the Activity (G-361 [23]) was “Active”, the Activity (G-361 [24]) was “inactive” and the Activity (G-361 [25]) was “Active”. For the same compound, the Activity (G-361 [26]) was “Active”.
